Results as given in article PMC4463842 (Molecular Medicine Reports, 2015).

Key:
[1] = molecular target: peptide-HLA-A*0201 complex (Homo sapiens, UniProt P04439, D140Y/D185E/D98H/E176V/E277Q/G131W/G231S/I119V/I121R/I166T/I218V/L300P/L318F/N151K/N90K/P208A/P217A/Q86G/Q94H/R138H/R169H/T345S); test: BFA decay assay; assay type: binding; settings: T2 cells loaded with 100 µM peptide, 37°C, time required for 50% reduction of the MFI value recorded at time 0
[2] = system: T2 cells pulsed with corresponding peptides; test: LDH release cytotoxicity assay of peptide-specific CTLs; assay type: cell-based, human; settings: effector to target cell ratio 100:1
How it was run: (§1)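 Effectors were CTLs from donor PBMCs after three rounds of peptide stimulation over 3 weeks. Targets were plated at 5,000/well at E:T 100:1, spun 250 × g 4 min, then co-cultured 4–6 h at 37°C, 5% CO2, in phenol red-free medium with 5% FBS. Supernatant LDH gave %cytotoxicity = (experimental − effector spontaneous − target spontaneous)/(target maximum − target spontaneous) ×100. Triplicate wells, three repeats.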

[3] = system: MCF-7 cells (HLA-A*0201+, EPS8+); test: as above; assay type: cell-based, human; settings: effector to target cell ratio 100:1, CTLs induced with peptide 10 µg/ml
How it was run: as §1

Row | Sequence | DC50 [1] [h] | lysis rate of T2 cells loaded with the corresponding peptide ([2]; donor 1) [%] | lysis rate of T2 cells loaded with the corresponding peptide ([2]; donor 2) [%] | average lysis rate of MCF-7 cells ([3]; donor 1) [%] | average lysis rate of MCF-7 cells ([3]; donor 2) [%]
1 | ILDDIEFFI [Peptide 276] | 6 to 8 | – | – | – | –
2 | KLLDAKGKV [Peptide 92] | – | 45.41±4.16 | 35.23±1.50 | 51.28±1.54 | 54.22±3.01
3 | FLFTPLNMV [Peptide 360] | >8 | – | – | – | –
4 | QLAESVANV [Peptide 455] | >8 | – | – | – | –
